The text below walks through data of ChEMBL document CHEMBL4334446, “Evaluating the effects of fluorine on biological properties and metabolic stability of some antitubulin 3-substituted 7-phenyl-pyrroloquinolinones” (Eur J Med Chem, 2019).

Molecules are shown by their SMILES. The source made the active and inactive calls. The rule behind the calls is not given here.

Series [1] in a line: Selectivity ratio of GI50 for human PBL cells to GI50 for human CEM cells incubated for 72 hrs by MTT assay. The class given is functional. In short, it runs like this:
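Leukemia cells (CEM, DND-41, Jurkat) were grown in RPMI-1640 at 8×10³ cells/well and left 18 h. Donor PBL were gradient-separated, held overnight in RPMI-1640/10% FBS, and non-adherent cells set at 5×10^5 cells/mL without PHA (resting). Both were exposed 72 h to graded concentrations, read by MTT. The ratio is PBL GI50 over leukemia GI50.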

Another series has as its system CCRF-CEM. The series is described as follows: Growth inhibition of human CEM cells incubated for 72 hrs by MTT assay. It is filed as functional. In short, it runs like this: (§1)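 Leukemia lines were grown in RPMI-1640; the CEM^Vbl-100 medium also contained 100 ng/mL vinblastine. Cells were seeded at 8 × 10³ per well and left 18 h at 37 °C, 5% CO2. Medium was then replaced with fresh medium holding graded compound concentrations (DMSO stocks), in triplicate, for 72 h. Viability was read by MTT, and GI50 = concentration inhibiting proliferation 50%.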

The nature of series [2]: Metabolic stability in human liver microsomes assessed as retention time of the parent compound at 10 uM incubated for 60 mins in presence of NADPH by HPLC analysis. It is filed as ADME, Microsome. Particulars: 1 h. In short, it runs like this: (§2)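 Compound (10 µM) was incubated with pooled mixed-gender HLMs (0.5 mg protein/mL), 1 mM NADPH and 0.1 M KH2PO4 pH 7.4 for 60 min at 37 °C, aerobic. The reaction was started with microsomes and stopped with ice-cold acetonitrile; controls lacked NADPH. The supernatant went to C8 HPLC with fluorescence detection (ex 344, em 493 nm). Collected peaks were analyzed by ESI+ mass spectrometry.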

Series [3] concerns HeLa. The series is described as follows: Growth inhibition of human HeLa cells incubated for 72 hrs by MTT assay. The class given is functional.
Series [4] is described as follows: Metabolic stability in human liver microsomes at 10 uM incubated for 60 mins in presence of NADPH by ESI-MS analysis. It is filed as ADME, Microsome. Particulars: 1 h.
Series [5] can be described thus: Metabolic stability in human liver microsomes assessed as 7-phenyl-3H-pyrrolo[3,2-f]quinolin-9(6H)-one metabolite formation at 10 uM incubated for 60 mins in presence of NADPH by ESI-MS analysis. The class given is ADME, Microsome. Particulars: 1 h. In short, it runs like this:
as §2

Series [6] in a line: Metabolic stability in human liver microsomes at 10 uM incubated for 60 mins in absence of NADPH by HPLC analysis. It is filed as ADME, Microsome. The settings on record: 1 h. Summed up:
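Compound at 10 μM final was incubated at 37 °C with pooled mixed-gender HLMs (1 mg/mL) in 0.1 M KH₂PO₄ pH 7.4, NADPH omitted, for 0 or 60 min. Reaction was started by adding microsomes after 3-min equilibration and stopped with ice-cold acetonitrile. Supernatant was analysed by HPLC-fluorescence. Percent remaining at 60 min is relative to 0 min; mean ± SD, n = 3.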

In series [7] the test system is HeLa. The series is described as follows: Cell cycle arrest in human HeLa cells assessed as proportion of mitotic cells at 100 nM incubated for 24 hrs by PI staining based flow cytometry (reference value: 1.5%). It is filed as functional.
In series [8] the test system is HeLa. The series is described as follows: Increase in cyclin B1 protein expression level in human HeLa cells incubated for 24 to 48 hrs by western blot analysis. The class given is functional, cell-based. Summed up:
(§3)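 HeLa cells were exposed for set times, including 24 and 48 h, then washed in cold PBS and lysed on ice for 30 min. Lysates were cleared at 15000 × g at 4 °C. 10 µg protein was run by SDS-PAGE and transferred to PVDF. Blots were probed 2 h at room temperature with primary antibodies, then peroxidase secondary antibodies, and detected by ECL. Membranes were reprobed for actin as loading control.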

Series [9] is described as follows: Growth inhibition of human DND41 cells incubated for 72 hrs by MTT assay. It is filed as functional. The settings on record: DND41, 72 h. Summed up: as §1
The test system of series [10] is B16-BL6. The series is described as follows: Antitumour activity against mouse B16-BL6 cells allografted in C57BL/6 mouse assessed as reduction in tumor mass at 3 mg/kg, ip administrated every other day relative to control. It is filed as functional. Summed up:
(§4)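 Male C57BL/6 mice (six weeks old) got 2.5×10^5 BL6-B16 murine melanoma cells s.c. in the dorsolateral flank, in PBS. Once tumors were measurable (about 100 mm³), mice were randomized and given drug i.p. every other day in 50 µL DMSO. Vehicle (DMSO) group served as control. Tumor volume = (D × d²)/2; tumor weight taken at end. 5 animals per group, mean ± SEM.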

Series [11] deals with A-375. The series is described as follows: Growth inhibition of human A375 cells incubated for 72 hrs by MTT assay. Particulars: A-375, 72 h. The class given is functional.
Series [12] deals with HeLa. The series is described as follows: Cell cycle arrest in human HeLa cells assessed as disappearance in cdc25c protein expression at 50 to 100 nM incubated for 48 hrs by western blot analysis. The class given is functional, cell-based. In short, it runs like this: as §3
The test system of series [13] is HeLa. The series is described as follows: Induction of mitochondrial membrane depolarization in human HeLa cells at 10 to 100 nM measured at early apoptotic stage of cells by JC1 staining based flow cytometric analysis. The settings on record: TDE = time-dependent effect. It is filed as functional, cell-based. In short, it runs like this:
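HeLa cells were treated 6, 12, 24 and 48 h with 10–100 nM. Cells were stained with JC-1, and the fraction with low mitochondrial potential was measured by flow cytometry. Mean ± SEM of three independent experiments.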

For another series, the system named is MDA-MB-468. The series is described as follows: Growth inhibition of human MDA-MB-468 cells incubated for 72 hrs by MTT assay. It is filed as functional. Particulars: MDA-MB-468, 72 h.
In series [14] the test system is HeLa. The series is described as follows: Induction of cell cycle arrest in human HeLa cells assessed as accumulation at M phase by measuring p-histone H3 level at 50 to 100 nM incubated for 24 hrs by PI staining based flow cytometric analysis. It is filed as functional.
The test system of series [15] is A2058. The series is described as follows: Induction of cell cycle arrest in human A2058 cells assessed as reduction in cell population at S phase at 50 to 100 nM incubated for 24 hrs by PI staining based flow cytometric analysis. The class given is functional. Summed up:
(§5)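 A375 and A2058 melanoma cells were treated 24 h. Cells were fixed in ice-cold 70% ethanol, then given lysis buffer with RNase A and 0.1% Triton X-100 and stained with PI. Phase distribution came from flow cytometric DNA histograms. Mean ± SEM of two independent experiments.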

Series [16] deals with HeLa. The series is described as follows: Cell cycle arrest in human HeLa cells assessed as decrease in cdc25c protein expression level at 50 to 100 nM incubated for 24 hrs by western blot analysis. The class given is functional, cell-based. In short, it runs like this:
as §3

Series [17] has as its system A2058. The series is described as follows: Growth inhibition of human A2058 cells incubated for 72 hrs by MTT assay. The settings on record: A2058, 72 h. It is filed as functional.
The subject of series [18] is HeLa. The series is described as follows: Induction of apoptosis in human HeLa cells assessed as decrease in Bcl2 protein expression at 10 to 100 nM incubated for 24 hrs by western blot analysis. The class given is functional, cell-based. Summed up: as §3
The test system of series [19] is A-375. The series is described as follows: Induction of cell cycle arrest in human A375 cells assessed as accumulation of cells at G2/M phase at 50 to 100 nM incubated for 24 hrs by PI staining based flow cytometric analysis. It is filed as functional. In short, it runs like this: as §5
The next series relates to MDA-MB-231. The series is described as follows: Growth inhibition of human MDA-MB-231 cells incubated for 72 hrs by MTT assay. The settings on record: MDA-MB-231, 72 h. The class given is functional.
The test system of series [20] is B16-BL6. The series is described as follows: Antitumour activity against mouse B16-BL6 cells allografted in C57BL/6 mouse assessed as reduction in tumor mass at 7.5 mg/kg, ip administrated every other day relative to control. It is filed as functional. Summed up:
as §4

For series [21], the system named is A2058. The series is described as follows: Induction of cell cycle arrest in human A2058 cells assessed as accumulation of cells at G2/M phase at 50 to 100 nM incubated for 24 hrs by PI staining based flow cytometric analysis. It is filed as functional. In short, it runs like this: as §5

With `CCn1ccc2c3c(=O)cc(-c4ccccc4)[nH]c3ccc21`, in series [1], the RatioGI50 is reported as 10000 - 30000. Also, the GI50 amounted to 14 nM with CCRF-CEM and 11 nM in the series on HeLa [3]. Further, the Retention_time in series [2] amounted to 12.9 min. The Drug metabolism result in series [4] and in series [5] was “Metabolite_Detected” throughout. Also, in series [6], the Stability entry is reported as “Stable”.
Turning to `CCn1ccc2c3c(=O)cc(-c4ccccc4F)[nH]c3ccc21`, the Activity in the series with HeLa [7] is 44%; with HeLa [8], “Dose-dependent effect”; in the series with HeLa [13], “Tde”. The RatioGI50 in series [1] is given as 10000 - 30000. Moreover, the GI50 in the series with CCRF-CEM was determined as 3.1 nM; in series [9] it was 0.26 nM; with HeLa [3] it was 1.2 nM; in the series with A-375 [11], 15.5 nM; in the series on MDA-MB-468, 22.3 nM; with A2058 [17] it was 4.8 nM. Besides, it took 164 nM to inhibit growth with MDA-MB-231 by half (GI50). In the series on B16-BL6 [10], the inhibition in vivo at 3 mg/kg amounted to 28.6%. Moreover, the inhibition entry in the series with HeLa [12] and in the series on HeLa [16] was “Active” in each case. The result in the series with HeLa [14], in the series on A2058 [15], in the series on HeLa [18], with A-375 [19] and in the series on A2058 [21] was Active. In the series with B16-BL6 [20], the inhibition in vivo at 7.5 mg/kg was found to be 60%.
